Measured values from ChEMBL document CHEMBL3621052, “Small cyclic agonists of iron regulatory hormone hepcidin” (Bioorg Med Chem Lett, 2015).
pEC50: −log10 of the molar value. Active and inactive are the calls of the source. The rule behind the calls is not given here. Starred links: 1 amine or outer side, 2 acyl side, 3 side chain; linkers in the order of their positions; H or OH if unused. Positions of bridges follow the written chain, without caps; N, C: chain ends. Non-standard residues stand in square brackets, D forms with d. Residues, ends and D or L forms follow the SMILES beside them. ξ: configuration not given here. *: point of attachment. CH2CONHCH2CH2NHCOCH2 = O=C(C[*:1])NCCNC(=O)C[*:2]; Propanoyl(3,3-Ph2) = O=C(CC(c1ccccc1)c1ccccc1)*; Pyridine(2,6-diCH2) = c1cc(C[*:1])nc(C[*:2])c1; X2 = O=C(CC(c1ccccc1)(c1ccccc1)c1ccccc1)*; dDip = N[C@@H](C(=O)O)C(c1ccccc1)c1ccccc1; X5 = c1cc(Cc2cccc(C[*:2])c2)cc(C[*:1])c1; Dip = N[C@H](C(=O)O)C(c1ccccc1)c1ccccc1; X7 = c1cc(Oc2ccc(C[*:2])cc2)ccc1C[*:1]; TBMB = c1c(C[*:1])cc(C[*:3])cc1C[*:2]; mXylylene = c1cc(C[*:1])cc(C[*:2])c1; oXylylene = c1ccc(C[*:2])c(C[*:1])c1; NH(CH2CH2O)2CH2CH2NH2 = NCCOCCOCCN*; X6 = c1cc(C[*:1])c2c(C[*:2])cccc2c1; pXylylene = c1cc(C[*:2])ccc1C[*:1]; Palmitoyl = CCCCCCCCCCCCCCCC(=O)*; X4 = c1cc(CSCCN[*:2])cc(C[*:1])c1; X3 = O=S(=O)(CC[*:1])CC[*:2]; ξF = NC(Cc1ccccc1)C(=O)O; Mpa = O=C(O)CCS

How the values were obtained:
[1] = molecular target: T1, Ferroportin (Homo sapiens, UniProt Q9NP59); assay: Agonist activity at GFP-fused human FPN transfected in HEK293 cells assessed as protein degradation after 24 hrs by flow cytometric analysis; assay type: cell-based
T1 sequence (Q9NP59 whole entry): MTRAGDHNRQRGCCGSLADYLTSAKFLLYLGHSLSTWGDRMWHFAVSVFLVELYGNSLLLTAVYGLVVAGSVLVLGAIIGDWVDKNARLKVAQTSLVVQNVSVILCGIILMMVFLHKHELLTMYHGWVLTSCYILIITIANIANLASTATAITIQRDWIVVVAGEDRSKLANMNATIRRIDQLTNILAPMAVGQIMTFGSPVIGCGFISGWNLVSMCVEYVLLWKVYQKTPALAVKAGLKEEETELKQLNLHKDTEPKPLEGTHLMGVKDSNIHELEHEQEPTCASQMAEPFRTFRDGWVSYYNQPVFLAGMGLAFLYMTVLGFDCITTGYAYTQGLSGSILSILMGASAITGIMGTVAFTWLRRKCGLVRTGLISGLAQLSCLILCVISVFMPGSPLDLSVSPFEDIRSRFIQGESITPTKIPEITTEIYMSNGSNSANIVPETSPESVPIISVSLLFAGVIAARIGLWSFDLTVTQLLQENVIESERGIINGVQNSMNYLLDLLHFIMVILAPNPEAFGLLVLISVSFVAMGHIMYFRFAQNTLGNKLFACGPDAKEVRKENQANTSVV
In short: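 HEK293:TREX-Fpn-GFP cells (human ferroportin-GFP, doxycycline-inducible) plated on poly-D-lysine with 20 μM FAC, induced with 500 ng/mL doxycycline for 24 h, washed, then peptide-treated 24 h. Green fluorescence read by flow cytometry at 1 × 10^6 cells/mL, gated against uninduced cells. Activity expressed as fraction of hep25: 1 − [(Fx − Fhep25)/(Funtreated − Fhep25)]. 3–6 independent repeats.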

[2] = tested on: Mus musculus; assay: Decrease in serum iron level in C57BL/6 mouse at 100 nmol, sc after 24 hrs by colorimetric analysis; assay type: functional, organism-based
In short: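 C57BL/6 mice on NIH 31 diet (iron 336 mg/kg). Single subcutaneous injection of 50, 100 or 200 nmoles peptide in 100 μL PBS; controls received PBS alone. Killed at 24 h, serum from cardiac blood. Serum iron by colorimetric assay (microplate, 50 μL serum). Percent decrease versus mean of PBS-injected mice.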

[3] = tested on: Plasma; assay: Metabolic stability in mouse plasma at 25 uM by LC/MS analysis; assay type: ADME, cell-free
In short: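 Peptide from 10 mM DMSO stock added to fresh mouse plasma (final 25 μM), incubated at 37 °C. Samples (10 μL) taken at time-points and diluted into DMSO/ACN 1:1 with 0.1% TFA. Centrifuged 13000 rpm, 10 min. Supernatant analysed by triple-quadrupole LC/MS with NM4A-Me peptide as internal standard.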

SMILES	pEC50 [1]	other results
N=C(N)NCCC[C@@H]1NC(=O)[C@H](CS)NC(=O)[C@H](CCCNC(=N)N)NC(=O)[C@H](NC(=O)CC(c2ccccc2)c2ccccc2)CSCc2cccc(c2)CSCCNC(=O)[C@H](Cc2ccccc2)NC1=O	6.57	
CCCCCCCCCCCCCCCCNC(=O)CN(CC(N)=O)C(=O)CCCCCNC(=O)C[C@H](Cc1ccccc1)NC(=O)[C@H](CCCNC(=N)N)NC(=O)[C@H](CS)NC(=O)[C@H](CCCNC(=N)N)NC(=O)C[C@@H]1CCCN1C(=O)[C@@H](NC(=O)[C@H](Cc1c[nH]cn1)NC(=O)[C@@H](NC(=O)CNCC(=O)O)[C@@H](C)O)C(c1ccccc1)c1ccccc1		Activity [2]: Active; Stability [3]: Stable
C[C@@H](O)[C@H](NC(=O)CNCC(=O)O)C(=O)N[C@H]1CSCc2cccc(c2)CSC[C@@H](C(N)=O)NC(=O)[C@H](Cc2ccccc2)NC(=O)[C@H](CCCNC(=N)N)NC(=O)[C@H](CS)NC(=O)[C@H](CCCNC(=N)N)NC(=O)[C@@H]2CCCN2C(=O)[C@H](Cc2ccccc2)NC1=O	6.27	
C[C@@H](O)[C@H](NC(=O)CNCC(=O)O)C(=O)N[C@H]1CSCc2cccc(c2)CSC[C@@H](C(N)=O)NC(=O)[C@H](Cc2ccccc2)NC(=O)[C@H](CCCNC(=N)N)NC(=O)[C@H](CS)NC(=O)[C@H](CCCNC(=N)N)NC(=O)[C@@H]2CCCN2C(=O)[C@H](C(c2ccccc2)c2ccccc2)NC1=O	7.12	
CC(=O)N[C@H]1CSCC(=O)NCCNC(=O)CSC[C@@H](C(N)=O)NC(=O)[C@H](Cc2ccccc2)NC(=O)[C@H](CCCNC(=N)N)NC(=O)[C@H](CS)NC(=O)[C@H](CCCNC(=N)N)NC(=O)[C@@H]2CCCN2C(=O)[C@H](Cc2ccccc2)NC1=O (Ac-CFPRCRFC-NH2; linker 1-8 via CH2CONHCH2CH2NHCOCH2)	< 6.22	
CC(=O)N[C@H]1CSCc2cccc(n2)CSC[C@@H](C(N)=O)NC(=O)[C@H](Cc2ccccc2)NC(=O)[C@H](CCCNC(=N)N)NC(=O)[C@H](CS)NC(=O)[C@H](CCCNC(=N)N)NC(=O)[C@@H]2CCCN2C(=O)[C@H](Cc2ccccc2)NC1=O (Ac-CFPRCRFC-NH2; linker 1-8 via Pyridine(2,6-diCH2))	< 6.22	
CC(=O)N[C@H]1CSCCS(=O)(=O)CCSC[C@@H](C(N)=O)NC(=O)[C@H](Cc2ccccc2)NC(=O)[C@H](CCCNC(=N)N)NC(=O)[C@H](CS)NC(=O)[C@H](CCCNC(=N)N)NC(=O)[C@@H]2CCCN2C(=O)[C@H](Cc2ccccc2)NC1=O (Ac-CFPRCRFC-NH2; linker 1-8 via X3)	< 6.22	
CC(=O)N[C@H]1CSCc2cccc(c2)Cc2cccc(c2)CSC[C@@H](C(N)=O)NC(=O)[C@H](Cc2ccccc2)NC(=O)[C@H](CCCNC(=N)N)NC(=O)[C@H](CS)NC(=O)[C@H](CCCNC(=N)N)NC(=O)[C@@H]2CCCN2C(=O)[C@H](Cc2ccccc2)NC1=O (Ac-CFPRCRFC-NH2; linker 1-8 via X5)	6.29	
CC(=O)N[C@H]1CSCc2cccc3cccc(c23)CSC[C@@H](C(N)=O)NC(=O)[C@H](Cc2ccccc2)NC(=O)[C@H](CCCNC(=N)N)NC(=O)[C@H](CS)NC(=O)[C@H](CCCNC(=N)N)NC(=O)[C@@H]2CCCN2C(=O)[C@H](Cc2ccccc2)NC1=O (Ac-CFPRCRFC-NH2; linker 1-8 via X6)	< 6.22	
CC(=O)N[C@H]1CSCc2ccc(cc2)Oc2ccc(cc2)CSC[C@@H](C(N)=O)NC(=O)[C@H](Cc2ccccc2)NC(=O)[C@H](CCCNC(=N)N)NC(=O)[C@H](CS)NC(=O)[C@H](CCCNC(=N)N)NC(=O)[C@@H]2CCCN2C(=O)[C@H](Cc2ccccc2)NC1=O (Ac-CFPRCRFC-NH2; linker 1-8 via X7)	6.32	
CC(=O)N[C@H]1CSCc2cccc(c2)CSC[C@@H](C(N)=O)NC(=O)[C@H](Cc2ccccc2)NC(=O)[C@H](CCCNC(=N)N)NC(=O)[C@H](CS)NC(=O)[C@H](CCCNC(=N)N)NC(=O)[C@@H]2CCCN2C(=O)[C@H](Cc2ccccc2)NC1=O (Ac-CFPRCRFC-NH2; linker 1-8 via mXylylene)	6.57	
CC(=O)N[C@H]1CSCc2ccccc2CSC[C@@H](C(N)=O)NC(=O)[C@H](Cc2ccccc2)NC(=O)[C@H](CCCNC(=N)N)NC(=O)[C@H](CS)NC(=O)[C@H](CCCNC(=N)N)NC(=O)[C@@H]2CCCN2C(=O)[C@H](Cc2ccccc2)NC1=O (Ac-CFPRCRFC-NH2; linker 1-8 via oXylylene)	6.22	
CC(=O)N[C@H]1CSCc2ccc(cc2)CSC[C@@H](C(N)=O)NC(=O)[C@H](Cc2ccccc2)NC(=O)[C@H](CCCNC(=N)N)NC(=O)[C@H](CS)NC(=O)[C@H](CCCNC(=N)N)NC(=O)[C@@H]2CCCN2C(=O)[C@H](Cc2ccccc2)NC1=O (Ac-CFPRCRFC-NH2; linker 1-8 via pXylylene)	6.23	
CC(=O)N[C@H]1CSCc2cc3cc(c2)CSC[C@H](NC(=O)C(Cc2ccccc2)NC(=O)[C@H](CCCNC(=N)N)NC(=O)[C@H](CS)NC(=O)[C@H](CCCNC(=N)N)NC(=O)[C@@H]2CCCN2C(=O)[C@H](Cc2ccccc2)NC1=O)C(=O)N[C@@H](Cc1ccccc1)C(=O)N1CCC[C@H]1C(=O)N[C@@H](CCCNC(=N)N)C(=O)N[C@@H](CS)C(=O)N[C@@H](CCCNC(=N)N)C(=O)N[C@@H](Cc1ccccc1)C(=O)N[C@H](C(N)=O)CSC3 (some centres undefined) (Ac-CFPRCR[ξF]CFPRCRFC-NH2; linker 1-8-15 via TBMB)	< 6.22	
CC(=O)N[C@H]1CSCc2cccc(c2)CSC[C@@H](C(N)=O)NC(=O)[C@H](Cc2ccccc2)NC(=O)[C@H](CCCNC(=N)N)NC(=O)[C@H](CS)NC(=O)[C@H](CCCNC(=N)N)NC(=O)[C@@H]2CCCN2C(=O)[C@H](C(c2ccccc2)c2ccccc2)NC1=O (Ac-C[Dip]PRCRFC-NH2; linker 1-8 via mXylylene)	7.27	
CC(=O)N[C@H]1CSCc2cccc(c2)CSC[C@@H](C(=O)NCCOCCOCCN)NC(=O)[C@H](Cc2ccccc2)NC(=O)[C@H](CCCNC(=N)N)NC(=O)[C@H](CS)NC(=O)[C@H](CCCNC(=N)N)NC(=O)[C@@H]2CCCN2C(=O)[C@H](C(c2ccccc2)c2ccccc2)NC1=O (Ac-C[Dip]PRCRFC-{NH(CH2CH2O)2CH2CH2NH2}; linker 1-8 via mXylylene)	6.78	
CCCCCCCCCCCCCCCC(=O)N[C@H]1CSCc2cccc(c2)CSCCNC(=O)[C@H](Cc2ccccc2)NC(=O)[C@H](CCCNC(=N)N)NC(=O)[C@H](CS)NC(=O)[C@H](CCCNC(=N)N)NC(=O)[C@@H]2CCCN2C(=O)[C@H](C(c2ccccc2)c2ccccc2)NC1=O (Palmitoyl-C[Dip]PRCRF; linker 1-C via X4)	6.43	
CCCCCCCCCCCCCCCC(=O)N[C@H]1CSCc2cccc(c2)CSC[C@@H](C(N)=O)NC(=O)[C@H](Cc2ccccc2)NC(=O)[C@H](CCCNC(=N)N)NC(=O)[C@H](CS)NC(=O)[C@H](CCCNC(=N)N)NC(=O)[C@@H]2CCCN2C(=O)[C@H](C(c2ccccc2)c2ccccc2)NC1=O (Palmitoyl-C[Dip]PRCRFC-NH2; linker 1-8 via mXylylene)	< 6.22	
CCCCCCCCCCCCCCCC(=O)N[C@H](C(=O)N[C@H]1CSCc2cccc(c2)CSCCNC(=O)[C@H](Cc2ccccc2)NC(=O)[C@H](CCCNC(=N)N)NC(=O)[C@H](CS)NC(=O)[C@H](CCCNC(=N)N)NC1=O)C(c1ccccc1)c1ccccc1 (Palmitoyl-[Dip]CRCRF; linker 2-C via X4)	< 6.22	
CCCCCCCCCCCCCCCC(=O)N[C@@H](C(=O)N[C@H]1CSCc2cccc(c2)CSCCNC(=O)[C@H](Cc2ccccc2)NC(=O)[C@H](CCCNC(=N)N)NC(=O)[C@H](CS)NC(=O)[C@H](CCCNC(=N)N)NC1=O)C(c1ccccc1)c1ccccc1 (Palmitoyl-[dDip]CRCRF; linker 2-C via X4)	6.34	
N=C(N)NCCC[C@@H]1NC(=O)[C@@H](NC(=O)CC(c2ccccc2)(c2ccccc2)c2ccccc2)CSCc2cccc(c2)CSC[C@@H](C(N)=O)NC(=O)[C@H](Cc2ccccc2)NC(=O)[C@H](CCCNC(=N)N)NC(=O)[C@H](CS)NC1=O (X2-CRCRFC-NH2; linker 1-6 via mXylylene)	6.95	
N=C(N)NCCC[C@@H]1NC(=O)[C@H](CS)NC(=O)[C@H](CCCNC(=N)N)NC(=O)[C@@H]2CCCN2C(=O)[C@H](C(c2ccccc2)c2ccccc2)NC(=O)CCSCc2cccc(c2)CSC[C@@H](C(=O)NCCOCCOCCN)NC(=O)[C@H](Cc2ccccc2)NC1=O ([Mpa][Dip]PRCRFC-{NH(CH2CH2O)2CH2CH2NH2}; linker 1-8 via mXylylene)	7.03	
N=C(N)NCCC[C@@H]1NC(=O)[C@H](CS)NC(=O)[C@H](CCCNC(=N)N)NC(=O)[C@H](NC(=O)CC(c2ccccc2)c2ccccc2)CSCc2cccc(c2)CSC[C@@H](C(N)=O)NC(=O)[C@H](Cc2ccccc2)NC1=O ({Propanoyl(3,3-Ph2)}-[dC]RCRFC-NH2; linker 1-6 via mXylylene)	6.47	
